MrgX1 ag = agonists of human MrgX1 receptor; MrgX1-HEK293 cells, Fluo-4 calcium fluorescence, agonist mode; stronger effect = higher value; AID 588627; B-score at 10 µM; 0.44% of 310,000 active; Q96LB2;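 active means calcium response B-score plate-corrected fluorescence ratio at least 3 library SD, with starting fluorescence B-score inside 5 SD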
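Test system: Stable human MrgX1 HEK293 cell line | Schedule: Overnight plating before 1 h dye loading | Read-out basis: Baseline-normalised fluorescence change ratio, B-scored | Detection: Kinetic calcium dye fluorescence, Fluo-4 NW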
RGS4 block = human RGS4 inhibition; 0.45% of 310,000 active; P49798; B-score at 10 µM; HEK293 M3R/RGS4 inducible, Fluo-4 calcium flux; stronger effect = higher value; triggered by carbachol at its EC20;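 active means B-score, a plate-corrected calcium signal, over three deviations above library mean, with baseline fluorescence within five deviations of library mean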;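 further: RGS4 expression induced by doxycycline in cells with stable M3 receptor; B-score is computed from the integrated fluorescence ratio over baseline after carbachol; higher B-score means a larger calcium signal and so more RGS4 inhibition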
Target sequence (P49798 whole entry, looked up): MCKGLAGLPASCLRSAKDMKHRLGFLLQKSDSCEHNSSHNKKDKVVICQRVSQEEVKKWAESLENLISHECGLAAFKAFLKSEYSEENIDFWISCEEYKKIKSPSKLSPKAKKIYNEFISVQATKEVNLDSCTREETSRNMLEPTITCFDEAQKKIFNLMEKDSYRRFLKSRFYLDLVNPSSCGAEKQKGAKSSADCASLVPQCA
MrgX1 antag = antagonists of human MrgX1 receptor | Q96LB2 | MRGX1-HEK293 calcium flux, Fluo-4, BAM8-22 antagonism; stronger effect = lower value | B-score at 10 µM | 1.3% of 310,000 active | AID 588676;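 active means calcium-response B-score plate-corrected more than 3 library SD below zero, starting fluorescence within 5 deviations, no agonist response on first addition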;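 further: peak minus trough fluorescence over baseline after final BAM8-22 challenge near maximal dose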
RGS4 pot = RGS4 potentiation or activation | HEK293 M3R/inducible RGS4, carbachol calcium flux Fluo4; stronger effect = lower value | B-score at 10 µM | 0.92% of 310,000 active | AID 463111;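 active means B-score of the integrated calcium signal more than 4 SD below the library mean, with starting fluorescence not abnormally high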;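 further: negative B-score means reduced calcium response which marks RGS4 activation or potentiation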
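Reagent: ECmax carbachol challenge; Test system: M3R-expressing HEK293 line, RGS4 induced by doxycycline; Schedule: overnight RGS4 induction, 30 min dye load 37 °C, 20 min compound RT; Detection: calcium dye Fluo4 fluorescence; Read-out: Agonist-evoked peak-minus-minimum fluorescence over baseline, integrated ratio, B score.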
MrgX1 allo act = allosterically activates human MrgX1 receptor signaling. MrgX1-HEK293, Fluo-4 calcium flux, FDSS; stronger effect = higher value. Q96LB2. 0.63% of 310,000 active. B-score at 10 µM;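 active means plate-corrected calcium response at least 3 library SD above typical, normal starting fluorescence, not activating the receptor alone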;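 further: compound read alongside a low EC10 to EC30 dose of BAM8-22 agonist; peak minus trough fluorescence over baseline measured at the second addition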
Each line names hits and unclear results; the compound was inactive in the other large screens. Sampled rows, rich in hits. Any-hit rate of the full collection: about 3.5%.

C=C1C2[C@H](OC(C)=O)[C@@H]3CC(=O)[C@]4(C)OC[C@@]3(C)[C@@]4(O)[C@@H](OC(C)=O)[C@H](OC(C)=O)[C@@]2(COC(=O)c2ccccc2)[C@@H](OC(C)=O)C[C@@H]1O (stereo not given in full)	MrgX1 antag -5.4
O=C(O)CC[N+](=O)[O-]	none
CN1CCN(Cc2cc(C(C)(C)C)c(O)c(C(C)(C)C)c2)CC1	MrgX1 antag -5.2
O=C1OC(c2ccc([N+](=O)[O-])cc2)=N/C1=C/N1CC2CC(C1)c1cccc(=O)n1C2 (stereo not given)	MrgX1 ag 57
CC(C)CCn1c(=O)c(C(=O)Nc2ccccc2S(N)(=O)=O)c(O)c2ccccc21	none
CCOC(=O)c1c(-n2c(C)cc(/C=C3/C(=O)NC(=O)N(CC)C3=O)c2C)sc2c1CCCC2	none
Cc1ccc(S(=O)(=O)N(c2cc(Cl)c(O)c(Cl)c2)P(=O)(OC(C)C)OC(C)C)cc1	none
CCOC(=O)c1c(-n2c(C)cc(C=C3C(=O)NC(=S)NC3=O)c2C)sc2c1CCCC2	MrgX1 ag 28
Cc1cc(-c2ccccc2)cc(-c2ccccc2)[n+]1CCc1ccccc1	MrgX1 antag -4.6, RGS4 pot -8.2
CCCCCCOc1ccc(CN2CCN(CC)CC2)cc1	RGS4 pot -7.1
N/C(=N/[N+](=O)[O-])N1CCN(C(=O)c2ccc(Cl)cc2)CC1	none
CCN(CC)S(=O)(=O)c1ccc(NN=C(C#N)C#N)cc1	MrgX1 antag -7.4
O=C1NC(=O)N(c2ccccc2)C(=O)/C1=C/c1coc2ccc(O)cc2c1=O	MrgX1 ag 27
Cc1ccc(NP(=O)(Oc2ccccc2F)Oc2ccccc2F)cc1C	none
O=[N+]([O-])c1ccc(N2CCNCC2)cc1N1CCCCCC1	MrgX1 allo act 11
C[C@H]1CC[C@@H]2N(C1)C[C@H]1[C@@H]3C[C@H]4[C@@H](CC(=O)[C@H]5C[C@@H](O)CC[C@@]54C)[C@@H]3CC[C@H]1[C@]2(C)O	none
CCOC(=O)c1cncn1[C@@H](C)c1ccccc1	none (no result: RGS4 block, RGS4 pot)
COc1ccc2c(c1)c(C(=O)CN1CCC3(CC1)OCCO3)c(C)n2Cc1ccccc1	none
OC(c1ccccc1)(c1ccccc1)C1CN2CCC1CC2 (stereo not given)	RGS4 pot -7.5
O=c1c2ccccc2nc(-c2ccccc2Cl)n1-c1cccc(O)c1	none
CCOc1cc2c(cc1OCC)-n1cccc1C(c1cc(OC)ccc1F)NC2 (stereo not given)	none
CCC1C=CC=CC[C@H](C)[C@@H](O)[C@](C)(O)C(=O)[C@@H](C)[C@H](O)[C@@H](C)C(=O)[C@H](C)[C@@H](O)[C@H](C)C=CC(=O)OC2[C@@H](C)C(CC1)OC1(CC[C@@H](C)C(C[C@H](C)O)O1)[C@@H]2C (stereo not given in full)	MrgX1 antag -4.8 (no result: RGS4 block, RGS4 pot)
Cc1cccc(NP(=O)(Oc2ccccc2F)Oc2ccccc2F)c1	RGS4 pot -7.8
O=P(Nc1cccc(F)c1)(Oc1ccccc1F)Oc1ccccc1F	RGS4 pot -8.2
CCN(CC)CCN=C(C)c1c(O)n(-c2ccccc2OC)c(=O)[nH]c1=O	none
Clc1ccc(C[n+]2c(-c3ccccc3)cc(-c3ccccc3)cc2-c2ccccc2)cc1	MrgX1 antag -6.9, RGS4 pot -8.1
CC1(C)C(C(=O)N2CCN(C(=O)c3ccccc3)CC2)C1(C)C	none
CC(C)n1c(=O)c(C=Nc2ccc(F)cc2)c(O)n(Cc2ccco2)c1=O	none
O=[N+]([O-])c1cc(F)c(N2CCCCCC2)cc1N1CCNCC1	MrgX1 antag -5.2
CC[n+]1c(/C=C/N(C)c2ccccc2)sc2ccc(Cl)cc21	RGS4 pot -9.5
CCOc1ccc(N2C(=O)CC(=O)NC2=O)cc1	none
CCn1c(P(C)(=O)O)nc2cc(NC(=O)c3ccccc3F)ccc21	none
CC(=O)O[C@H]1CC[C@@]2(C)[C@H](C1)C(=O)C[C@H]1[C@@H]3CC[C@@H]4[C@@H](CN5C[C@@H](C)CC[C@H]5[C@@]4(C)O)[C@@H]3C[C@@H]12	RGS4 pot -7
N#CC(C#N)=NNc1ccc(-n2ccc(C(F)(F)F)n2)cc1	none

Compound activity as filed in PubChem.
